Source: the M2OR odorant receptor database

What follows are compounds tested against T1, OR1A1 (Homo sapiens) (UniProt Q9P1Q5). Settings: stereoisomer not certain.
T1 sequence (whole entry): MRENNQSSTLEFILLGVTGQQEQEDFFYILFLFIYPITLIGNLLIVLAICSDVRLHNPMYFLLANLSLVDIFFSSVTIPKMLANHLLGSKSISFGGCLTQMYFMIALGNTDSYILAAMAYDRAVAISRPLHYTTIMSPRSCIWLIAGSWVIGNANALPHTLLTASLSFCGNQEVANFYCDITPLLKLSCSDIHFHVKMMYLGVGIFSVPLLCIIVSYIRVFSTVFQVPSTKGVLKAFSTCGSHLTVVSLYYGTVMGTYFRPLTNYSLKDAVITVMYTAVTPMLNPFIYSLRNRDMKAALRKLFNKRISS
Procedure, shortened: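 Each entry records the cell line, G-protein, co-transfected protein and tags used. Methods varied with the source, often transient luciferase assays in mammalian cell lines. A receptor–molecule pair is called responsive (active) if the original authors judged its signal statistically different from baseline and non-responsive (inactive) otherwise.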

SMILES	odorant receptor agonist call
CCCCCC(C)O (configuration not stated)	inactive
Cc1cccc(O)c1	inactive
C=CCSC	inactive
CC(C)=CC1CC(C)CCO1 (configuration not stated)	inactive
O=C(O)C=Cc1ccc(O)cc1	inactive
CCCCC(=O)C(C)=O	inactive
CCOC(=O)CCSC	inactive
C=C(C)c1ccc(C)cc1	inactive
CCc1nccnc1CC	inactive
CCCC(=O)OC	inactive
CC(=O)c1ccccc1N	inactive
CCOC(=O)C1CCCCC1	active
CCC=CCCOC(C)=O	inactive
CC12CCC(CC1=O)C2(C)C (configuration not stated)	inactive
CC=CC(=O)C(C)CC (configuration not stated)	inactive
CCC=CCCCCCC=O	active
CSCCC=O	inactive
CCCC(C)=O	inactive
CSSc1ccoc1C	inactive

SMILES	odorant receptor agonist call
CCc1cccc(O)c1	inactive
CC(C)CC=O	inactive
CCCCC=CC=O	inactive
CCO	inactive
CCCC=CC=O	inactive
CCCc1ccc(O)c(OC)c1	inactive
O=C([O-])CCC(=O)[O-].[H+].[H+]	inactive
CCC(C)c1nccnc1OC (configuration not stated)	inactive
CC(=O)OCc1ccccc1	active
CC=CC(=O)C1=C(C)CCCC1(C)C	inactive
CCCCC(CC)CCC(=O)O (configuration not stated)	inactive
O=C(c1ccccc1)c1ccccc1	active
C=C(C)C1CCC(C)C(=O)C1 (configuration not stated)	active
CCC(=O)C(C)=O	inactive
COC(=O)C=Cc1ccccc1	inactive
CCCCCC(=O)CC(C)=O	active
CCCCC(=O)OCC	inactive
CCCCCCCCCC(=O)[O-].[H+]	inactive
